Entries after “also recorded” stand apart in the source; their conditions may differ.
Experiments:
mGlu3 [1] = target: T1, mGlu3 (Rattus norvegicus, UniProt P31422); assay: mGlu3 calcium mobilization assay; assay type: cell-based
mGlu1 = mGlu1 (Homo sapiens, UniProt Q13255); assay: mGluR selectivity, mGlu1; assay type: cell-based
mGlu6 = mGlu6 (Homo sapiens, UniProt O15303); assay: mGluR selectivity, mGlu6; assay type: cell-based
[2] = mouse tissue distribution study; assay type: in vivo; settings: cassette, IP
Summary of the method: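 Mice received the test compounds together as a cassette by intraperitoneal injection. Plasma and brain tissue were then analysed by LC/MS/MS to measure compound exposure in each and derive the brain-to-plasma ratio.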

[3] = human microsomal clearance; assay type: in vitro ADME
mGlu8 = mGlu8 (Homo sapiens, UniProt O00222); assay: mGluR selectivity, mGlu8; assay type: cell-based
5-HT2B = 5-HT2B (Homo sapiens, UniProt P41595); assay: functional activity at 5-HT2B
mGlu3 [4] = target: T1, mGlu3; assay: progressive fold shift assay with glutamate; assay type: cell-based
in vivo rat PK = settings: 10 mg/kg
[5] = metabolite identification; assay type: in vitro ADME
mGlu3 [6] = target: T1, mGlu3; assay: probe dependence, glutamate vs LY379268; assay type: cell-based; settings: glutamate vs LY379268 as agonist
mGlu5 = mGlu5 (Homo sapiens, UniProt P41594); assay: mGluR selectivity, mGlu5; assay type: cell-based
Chain of mGlu5 (P41594 21-1212): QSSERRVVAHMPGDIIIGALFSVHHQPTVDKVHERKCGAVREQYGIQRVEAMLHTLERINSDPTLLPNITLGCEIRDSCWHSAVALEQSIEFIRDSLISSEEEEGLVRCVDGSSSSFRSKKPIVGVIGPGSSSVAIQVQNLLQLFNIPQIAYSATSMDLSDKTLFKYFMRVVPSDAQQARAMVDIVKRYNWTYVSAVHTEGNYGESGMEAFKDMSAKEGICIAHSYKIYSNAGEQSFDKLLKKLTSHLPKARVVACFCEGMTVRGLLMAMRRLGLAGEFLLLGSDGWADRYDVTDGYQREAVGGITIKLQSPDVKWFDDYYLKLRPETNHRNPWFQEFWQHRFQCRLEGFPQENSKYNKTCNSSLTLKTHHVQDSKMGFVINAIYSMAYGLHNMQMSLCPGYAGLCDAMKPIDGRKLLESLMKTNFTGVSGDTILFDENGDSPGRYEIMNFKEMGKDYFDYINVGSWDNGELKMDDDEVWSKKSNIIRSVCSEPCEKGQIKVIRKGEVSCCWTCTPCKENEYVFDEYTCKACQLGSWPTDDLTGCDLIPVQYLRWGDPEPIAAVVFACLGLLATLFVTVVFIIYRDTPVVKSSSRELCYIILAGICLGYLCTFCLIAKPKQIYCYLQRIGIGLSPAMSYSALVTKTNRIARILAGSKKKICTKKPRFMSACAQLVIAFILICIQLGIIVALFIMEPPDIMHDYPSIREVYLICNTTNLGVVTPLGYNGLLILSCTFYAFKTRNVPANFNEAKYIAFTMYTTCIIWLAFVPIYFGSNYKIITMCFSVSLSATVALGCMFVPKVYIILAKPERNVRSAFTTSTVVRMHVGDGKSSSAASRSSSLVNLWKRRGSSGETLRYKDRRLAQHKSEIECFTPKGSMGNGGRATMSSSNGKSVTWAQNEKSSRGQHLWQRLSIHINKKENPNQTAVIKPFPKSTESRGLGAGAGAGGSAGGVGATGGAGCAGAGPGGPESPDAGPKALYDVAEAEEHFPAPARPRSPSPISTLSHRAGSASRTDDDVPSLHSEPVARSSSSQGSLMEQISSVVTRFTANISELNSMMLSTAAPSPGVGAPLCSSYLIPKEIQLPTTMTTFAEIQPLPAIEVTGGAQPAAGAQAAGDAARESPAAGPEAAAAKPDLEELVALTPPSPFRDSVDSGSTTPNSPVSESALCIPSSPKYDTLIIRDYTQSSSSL

rat microsomal clearance = assay type: in vitro ADME; settings: for Rat CLHEP: predicted hepatic clearance in vitro; for Rat CLHEP / CLint scaled at 1 µM: rat; for CLint scaled at 1 µM: microsomes
rat IV PK = assay type: in vivo; settings: plasma
DAT = DAT (Homo sapiens, UniProt Q01959); assay: functional activity at DAT
mGlu4 = mGlu4 (Homo sapiens, UniProt Q14833); assay: mGluR selectivity, mGlu4; assay type: cell-based
mGlu7 = mGlu7 (Homo sapiens, UniProt Q14831); assay: mGluR selectivity, mGlu7; assay type: cell-based
Chain of mGlu7 (Q14831 35-915): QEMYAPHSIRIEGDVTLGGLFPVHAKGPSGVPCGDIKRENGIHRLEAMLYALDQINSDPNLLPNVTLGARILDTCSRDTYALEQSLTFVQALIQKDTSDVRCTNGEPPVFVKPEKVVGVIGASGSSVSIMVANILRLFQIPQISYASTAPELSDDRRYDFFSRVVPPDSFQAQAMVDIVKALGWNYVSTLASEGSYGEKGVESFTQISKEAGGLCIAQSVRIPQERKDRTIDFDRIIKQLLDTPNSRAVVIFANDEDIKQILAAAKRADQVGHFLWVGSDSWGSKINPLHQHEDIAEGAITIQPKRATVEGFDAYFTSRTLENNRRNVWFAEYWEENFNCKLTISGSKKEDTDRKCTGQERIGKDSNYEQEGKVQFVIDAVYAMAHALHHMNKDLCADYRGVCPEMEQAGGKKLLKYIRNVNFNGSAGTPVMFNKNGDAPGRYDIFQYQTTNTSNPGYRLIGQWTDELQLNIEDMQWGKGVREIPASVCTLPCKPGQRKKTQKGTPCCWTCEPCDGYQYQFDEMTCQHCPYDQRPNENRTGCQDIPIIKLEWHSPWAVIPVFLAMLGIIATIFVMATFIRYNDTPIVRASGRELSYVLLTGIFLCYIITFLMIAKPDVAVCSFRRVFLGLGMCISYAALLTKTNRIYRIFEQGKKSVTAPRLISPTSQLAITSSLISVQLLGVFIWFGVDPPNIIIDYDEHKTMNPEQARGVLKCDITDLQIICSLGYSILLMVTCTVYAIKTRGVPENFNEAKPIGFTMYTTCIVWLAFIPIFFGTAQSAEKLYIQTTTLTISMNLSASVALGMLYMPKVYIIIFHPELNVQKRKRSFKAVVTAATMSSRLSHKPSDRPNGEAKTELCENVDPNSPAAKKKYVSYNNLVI

mGlu3 [7] = target: T1, mGlu3; settings: cited from earlier work

T1 sequence (P31422 23-879): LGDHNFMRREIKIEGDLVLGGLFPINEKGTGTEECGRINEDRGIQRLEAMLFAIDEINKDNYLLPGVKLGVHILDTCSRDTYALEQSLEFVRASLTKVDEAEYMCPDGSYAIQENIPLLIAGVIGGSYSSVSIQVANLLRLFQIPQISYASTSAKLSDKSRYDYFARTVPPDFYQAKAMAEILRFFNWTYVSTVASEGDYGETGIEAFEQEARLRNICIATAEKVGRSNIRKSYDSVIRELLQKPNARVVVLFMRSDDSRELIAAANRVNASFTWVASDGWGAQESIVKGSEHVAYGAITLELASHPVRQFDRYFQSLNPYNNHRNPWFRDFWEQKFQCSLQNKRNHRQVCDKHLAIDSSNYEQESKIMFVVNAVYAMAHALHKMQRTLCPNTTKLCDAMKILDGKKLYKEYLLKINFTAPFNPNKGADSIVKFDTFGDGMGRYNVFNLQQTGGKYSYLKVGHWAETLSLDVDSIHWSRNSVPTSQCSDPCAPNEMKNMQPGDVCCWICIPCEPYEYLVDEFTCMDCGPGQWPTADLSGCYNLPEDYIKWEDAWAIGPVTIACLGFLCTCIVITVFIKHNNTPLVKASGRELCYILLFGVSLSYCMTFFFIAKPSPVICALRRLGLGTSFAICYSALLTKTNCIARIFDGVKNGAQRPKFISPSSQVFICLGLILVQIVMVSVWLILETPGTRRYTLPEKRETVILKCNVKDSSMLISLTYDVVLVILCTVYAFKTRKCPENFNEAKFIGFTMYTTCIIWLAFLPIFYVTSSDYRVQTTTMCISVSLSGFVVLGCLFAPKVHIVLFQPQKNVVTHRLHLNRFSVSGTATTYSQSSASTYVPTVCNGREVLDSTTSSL
Chain of mGlu1 (Q13255 19-1194): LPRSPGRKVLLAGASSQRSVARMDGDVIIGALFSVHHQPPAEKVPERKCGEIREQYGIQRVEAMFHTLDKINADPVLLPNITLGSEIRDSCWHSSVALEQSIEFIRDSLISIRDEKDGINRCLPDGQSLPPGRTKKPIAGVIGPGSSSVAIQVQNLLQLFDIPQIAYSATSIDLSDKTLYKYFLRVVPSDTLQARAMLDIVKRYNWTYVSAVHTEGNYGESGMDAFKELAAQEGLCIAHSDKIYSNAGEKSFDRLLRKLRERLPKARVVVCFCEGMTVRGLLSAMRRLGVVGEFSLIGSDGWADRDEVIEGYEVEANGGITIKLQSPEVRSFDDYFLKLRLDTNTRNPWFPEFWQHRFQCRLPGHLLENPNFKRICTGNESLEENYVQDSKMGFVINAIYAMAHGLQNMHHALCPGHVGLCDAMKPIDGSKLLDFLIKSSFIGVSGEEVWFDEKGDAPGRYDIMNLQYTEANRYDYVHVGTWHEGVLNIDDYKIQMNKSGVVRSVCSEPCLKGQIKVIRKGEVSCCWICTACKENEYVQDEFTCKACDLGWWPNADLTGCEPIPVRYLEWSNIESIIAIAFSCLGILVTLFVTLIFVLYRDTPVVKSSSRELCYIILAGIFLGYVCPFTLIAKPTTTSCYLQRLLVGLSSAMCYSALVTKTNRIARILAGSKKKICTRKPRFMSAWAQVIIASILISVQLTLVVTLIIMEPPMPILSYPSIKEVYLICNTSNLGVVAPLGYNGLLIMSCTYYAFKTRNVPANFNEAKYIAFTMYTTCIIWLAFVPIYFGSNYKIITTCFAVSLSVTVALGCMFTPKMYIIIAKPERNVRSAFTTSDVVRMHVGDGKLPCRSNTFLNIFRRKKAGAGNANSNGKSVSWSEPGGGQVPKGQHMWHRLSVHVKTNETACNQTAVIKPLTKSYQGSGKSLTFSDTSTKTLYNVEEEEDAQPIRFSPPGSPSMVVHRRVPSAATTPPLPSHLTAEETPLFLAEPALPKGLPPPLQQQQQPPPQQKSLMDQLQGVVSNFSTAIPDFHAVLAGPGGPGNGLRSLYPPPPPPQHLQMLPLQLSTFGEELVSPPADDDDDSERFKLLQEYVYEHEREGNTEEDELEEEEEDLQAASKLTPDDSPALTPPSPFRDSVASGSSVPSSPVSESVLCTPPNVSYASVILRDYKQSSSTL
Chain of mGlu6 (O15303 25-877): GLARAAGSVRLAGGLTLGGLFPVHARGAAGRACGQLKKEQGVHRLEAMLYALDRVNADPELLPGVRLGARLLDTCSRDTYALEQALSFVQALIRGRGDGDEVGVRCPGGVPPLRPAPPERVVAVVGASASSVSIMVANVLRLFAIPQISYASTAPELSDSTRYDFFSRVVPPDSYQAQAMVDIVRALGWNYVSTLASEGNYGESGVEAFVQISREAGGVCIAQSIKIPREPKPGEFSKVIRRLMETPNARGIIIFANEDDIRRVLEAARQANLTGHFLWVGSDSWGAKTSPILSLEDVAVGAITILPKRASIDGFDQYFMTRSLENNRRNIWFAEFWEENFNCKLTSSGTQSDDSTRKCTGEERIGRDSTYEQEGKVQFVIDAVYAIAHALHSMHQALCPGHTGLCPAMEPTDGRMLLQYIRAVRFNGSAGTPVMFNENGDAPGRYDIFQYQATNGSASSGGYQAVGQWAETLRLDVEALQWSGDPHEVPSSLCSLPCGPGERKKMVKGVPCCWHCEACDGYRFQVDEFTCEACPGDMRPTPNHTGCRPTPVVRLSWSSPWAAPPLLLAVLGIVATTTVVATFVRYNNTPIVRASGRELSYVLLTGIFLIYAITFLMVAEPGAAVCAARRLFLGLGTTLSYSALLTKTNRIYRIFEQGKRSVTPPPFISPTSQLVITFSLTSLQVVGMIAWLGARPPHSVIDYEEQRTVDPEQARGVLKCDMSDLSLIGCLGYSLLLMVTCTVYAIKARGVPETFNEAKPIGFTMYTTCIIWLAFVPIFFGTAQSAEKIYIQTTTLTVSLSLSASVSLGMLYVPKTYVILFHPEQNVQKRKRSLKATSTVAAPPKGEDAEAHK

COc1ccc(C#Cc2ccc(C(=O)N3CCC[C@@H](O)C3)cc2F)cc1 [compound 10]
mGlu3 NAM activity (in words) (mGlu3 [1]): sub-micromolar

COc1ccc(C#Cc2ccc(C(=O)N3CCC[C@@H](O)C3)c(F)c2)cc1 [compound 9]
IC50 (mGlu1): > 30 µM
IC50 (mGlu6): > 30 µM
BrainAUC [2]: 3.37 µM
plasmaAUC [2]: 3.71 µM
Human CLHEP ([3]; predicted hepatic clearance in vitro, human): 18.9 mL/min/kg
stability in human microsomes ([3]; words): unstable
IC50 (mGlu8): > 30 µM
functional activity at 5-HT2B (5-HT2B): no functional activity
mode of antagonism with respect to glutamate (mGlu3 [4]): non-competitive antagonism; also recorded: non-competitive decrease in the EC80
Brain AUC0-6 (in vivo rat PK; IP, 0-6 h): 9.6 µM·h
Kp (in vivo rat PK; brain and plasma, ip): 0.3
AUC(0-t) (in vivo rat PK; plasma, ip): 33.1 µM·h
major metabolite [5]: P450-mediated O-demethylation
probe dependence (mGlu3 [6]): no differences; also recorded: equipotent and efficacious
IC50 (mGlu5): > 30 µM
Rat CLHEP (rat microsomal clearance): 54.1 mL/min/kg
CLint scaled at 1 µM (rat microsomal clearance): 239 mL/min/kg
stability in rat microsomes (rat microsomal clearance; words): unstable
Vd (rat IV PK): 0.21 L/kg
clearance (rat IV PK): 5.2 mL/min/kg
functional activity at DAT (DAT): no functional activity
IC50 (mGlu4): > 30 µM
IC50 (mGlu7): > 30 µM
mGlu3 NAM activity (in words) (mGlu3 [1]): sub-micromolar

[2H]C([2H])([2H])Oc1ccc(C#Cc2ccc(C(=O)N3CCC[C@@H](O)C3)c(F)c2)cc1 [compound 12]
Rat CLHEP (rat microsomal clearance): 35.9 mL/min/kg
Vd (rat IV PK): 0.18 L/kg
clearance (rat IV PK): 2.9 mL/min/kg

COc1ccc(C#Cc2ccc(C(=O)N3CCC[C@@H](O)C3)cc2)cc1 [8d]
Rat CLHEP (rat microsomal clearance): 52.7 mL/min/kg
CLint scaled at 1 µM (rat microsomal clearance): 214 mL/min/kg
Vd (rat IV PK): 0.22 L/kg
clearance (rat IV PK): 6.2 mL/min/kg

[2H]C([2H])([2H])Oc1ccc(C#Cc2ccc(C(=O)N3CCC[C@@H](O)C3)cc2)cc1 [compound 11]
Rat CLHEP (rat microsomal clearance): 40.7 mL/min/kg
CLint scaled at 1 µM (rat microsomal clearance): 97.3 mL/min/kg
Vd (rat IV PK): 0.21 L/kg
clearance (rat IV PK): 3.3 mL/min/kg

COc1ccc(C#Cc2ccc(C(=O)N3CCC[C@@H](CO)C3)cc2)cc1 [compound 3]
selectivity vs. mGlu2 (mGlu3 [7]): > 15 fold

COc1ccc(C#Cc2ccc(C(=O)N3CCCC(OC)C3)cc2)cc1 (centres unmarked) [8b]
mGlu3 NAM activity (in words) (mGlu3 [1]): lost

— PMC3769689 (Journal of medicinal chemistry, 2013)
